# Laboratory results published in ChEMBL document CHEMBL5661966, “Aurora B couples chromosome alignment with anaphase by targeting BubR1, Mad2, and Cenp-E to kinetochores” (J Cell Biol, 2003).
# The source made the active and inactive calls. The rule behind the calls is not given here.
# Columns and labels:
# HeLa [1] = assay: Induction of mitosis in human HeLa cells assessed as cyclin B1 level at 18 hrs by flow cytometric analysis; assay type: functional, cell-based
# DLD-1 [2] = assay: Inhibition of sister chromatid separation in human DLD-1 cells; assay type: functional, cell-based
# hTERT-HME1 = assay: Induction of endoreduplication in human HME cells measured after 48 hrs; assay type: functional, cell-based
# DLD-1 [3] = assay: Effect on human DLD-1 cells assessed as reduction in fluorescence intensity of kinetochore bound BubR1/ACA ratio in presence of nocodazole measured by immunofluorescence imaging analysis relative to control; assay type: functional; design: scale not given: the % may be the effect or the level left
# DLD-1 (Homo sapiens) = assay: Effect on paclitaxel pretreated human DLD-1 cells assessed as compromising of microtubule polymerization induced spindle check point function
# DLD-1 [4] = assay: Effect on human DLD-1 cells assessed as localization of survivin to centromere measured after 1 hr by immunofluorescence imaging analysis; assay type: functional, cell-based
# HeLa [5] = assay: Induction of mitosis in human HeLa cells assessed as peaked mitotic index at 10 hrs by flow cytometric analysis; assay type: functional, cell-based
# DLD-1 [6] = assay: Inhibition of chromosome alignment in human DLD-1 cells assessed as abnormal chromosome appearance upto 6 hrs; assay type: functional, cell-based
# HeLa [7] = assay: Induction of cell cycle arrest in 12 hrs nocodazole block pretreated human HeLa cells assessed as mitotic stage exit in presence of nocodazole measured after 4 hrs; assay type: functional, cell-based
# Procedure, shortened: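 HeLa cells were held in a nocodazole block for 2 or 12 h, and mitotic cells were harvested. They were replated in nocodazole alone or nocodazole plus test drug. Mitotic index was scored by MPM-2 reactivity after 4 h.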
# HeLa [8] = assay: Effect on nocodazole pretreated human HeLa cells assessed as compromising of microtubule polymerization induced spindle check point function; assay type: functional, cell-based
# DLD-1 [9] = assay: Effect on human DLD-1 cells assessed as reduction in kinetochore bound BubR1 measured after 1 hr by immunofluorescence imaging analysis; assay type: functional, cell-based
# DLD-1 [10] = assay: Effect on human DLD-1 cells assessed as reduction in kinetochore bound CenP-E measured after 1 hr by immunofluorescence imaging analysis; assay type: functional, cell-based
# A549 = assay: Induction of endoreduplication in human A549 cells measured after 48 hrs; assay type: functional, cell-based
# DLD-1 [11] = assay: Effect on human DLD-1 cells assessed as reduction in kinetochore bound Mad2 measured after 1 hr by immunofluorescence imaging analysis; assay type: functional, cell-based
# HeLa [12] = assay: Induction of cell cycle arrest in human HeLa cells assessed as increase in cyclin B1 level measured after 1 hr by immunoblot analysis; assay type: functional, cell-based
# Procedure, shortened: (§1)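 Mitotic HeLa cells were collected by selective detachment after a 12-h nocodazole block, washed free of nocodazole, and replated in the drug combinations. Cells were harvested at set times. Mitotic index was scored by MPM-2 reactivity, cyclin B1 was measured by immunoblot, and DNA content was read as histograms.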
# [13] = target: Mitotic checkpoint serine/threonine-protein kinase BUB1 beta (Homo sapiens) (UniProt O60566); assay: Inhibition of BubR1 phosphorylation in mitotic human HeLa cells released from G1/S blocks by immunoblotting analysis; assay type: cell-based
# Chain of Mitotic checkpoint serine/threonine-protein kinase BUB1 beta (Homo sapiens) (O60566 whole entry): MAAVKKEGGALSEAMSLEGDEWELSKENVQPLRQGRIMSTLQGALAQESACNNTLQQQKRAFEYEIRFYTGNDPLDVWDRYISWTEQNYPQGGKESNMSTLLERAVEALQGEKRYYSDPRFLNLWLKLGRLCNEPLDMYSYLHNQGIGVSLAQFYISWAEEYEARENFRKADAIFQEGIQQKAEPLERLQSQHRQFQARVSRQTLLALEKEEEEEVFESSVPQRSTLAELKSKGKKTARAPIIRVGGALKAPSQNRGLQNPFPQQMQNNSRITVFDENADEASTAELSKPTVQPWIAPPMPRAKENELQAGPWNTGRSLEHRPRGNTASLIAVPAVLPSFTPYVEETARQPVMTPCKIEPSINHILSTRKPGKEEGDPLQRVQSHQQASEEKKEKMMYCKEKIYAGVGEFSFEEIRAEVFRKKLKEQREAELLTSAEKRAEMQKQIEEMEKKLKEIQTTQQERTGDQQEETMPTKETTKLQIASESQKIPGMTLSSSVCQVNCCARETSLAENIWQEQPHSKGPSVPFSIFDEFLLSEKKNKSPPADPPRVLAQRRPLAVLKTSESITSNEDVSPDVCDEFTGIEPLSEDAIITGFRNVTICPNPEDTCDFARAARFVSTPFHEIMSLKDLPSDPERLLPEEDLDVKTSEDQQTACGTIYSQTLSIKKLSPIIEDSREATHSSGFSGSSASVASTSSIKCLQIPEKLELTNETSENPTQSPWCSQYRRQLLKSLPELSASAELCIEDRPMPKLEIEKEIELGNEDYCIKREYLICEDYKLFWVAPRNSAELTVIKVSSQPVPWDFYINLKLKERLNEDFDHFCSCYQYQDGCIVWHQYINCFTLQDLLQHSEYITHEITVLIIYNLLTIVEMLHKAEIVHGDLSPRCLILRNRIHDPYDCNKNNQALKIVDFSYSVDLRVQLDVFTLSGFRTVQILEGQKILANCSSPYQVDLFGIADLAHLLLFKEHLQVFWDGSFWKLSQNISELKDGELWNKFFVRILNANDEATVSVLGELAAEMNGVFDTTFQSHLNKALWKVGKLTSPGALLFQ
# [14] = target: Mitotic checkpoint serine/threonine-protein kinase BUB1 beta (Homo sapiens) (UniProt O60566); assay: Inhibition of BubR1 immunoprecipitate phosphorylation in mitotic human HeLa cells released from G1/S blocks; assay type: cell-based
# DLD-1 [15] = assay: Inhibition of chromosome alignment in human DLD-1 cells assessed as reduction of metaphase and anaphase spindle proportion for 1 hr; assay type: functional, cell-based
# DLD-1 [16] = assay: Effect on human DLD-1 cells assessed as localization of Aurora B to centromere measured after 1 hr by immunofluorescence imaging analysis; assay type: functional, cell-based
# DLD-1 [17] = assay: Induction of cell cycle arrest in human DLD-1 cells assessed as accumulation of cells at mitotic stage upto 6 hrs by SEM analysis; assay type: functional, cell-based
# [18] = target: Mitotic checkpoint serine/threonine-protein kinase BUB1 beta (Homo sapiens) (UniProt O60566); assay: Inhibition of BubR1 phosphorylation in mitotic human HeLa cells released from G1/S blocks in presence of nocodazole by immunoblotting analysis; assay type: cell-based
# HeLa [19] = assay: Induction of cell cycle arrest in human HeLa cells assessed as accumulation of cells at mitotic stage measured after 2 hrs; assay type: functional, cell-based; procedure, shortened: as §1
# HeLa [20] = assay: Induction of cell cycle arrest in human HeLa cells assessed as increase in cyclin B1 level measured after 2 hrs by immunoblot analysis; assay type: functional, cell-based; procedure, shortened: as §1
# HeLa [21] = assay: Induction of cell cycle arrest in human HeLa cells assessed as mitotic index measured after 6 hrs relative to control; assay type: functional
# [22] = Inhibition of reassociation of kinetochore with BubR1 in human DLD-1 cells assessed as inter-kinetochore distance measured for 40 mins (reference value: 0.89+/-0.20 uM); assay type: functional
# [23] = Inhibition of reassociation of kinetochore with BubR1 in human DLD-1 cells assessed as BubR1/ACA fluorescence ratio measured for 40 mins (reference value: 2.23+/-1.21); assay type: functional
compound,measurement,setting,value
COc1cc2c(Nc3ccc(NC(=O)c4ccccc4)cc3)ncnc2cc1OCCCN1CCOCC1,Activity,HeLa [1],Active
same,inhibition,DLD-1 [2],inactive
same,Activity,hTERT-HME1,Active
same,Activity,DLD-1 [3],0%
same,Activity,DLD-1 (Homo sapiens),Active
same,Activity,DLD-1 [4],Active
same,Activity,HeLa [5],Active
same,inhibition,DLD-1 [6],Active
same,Activity,HeLa [7],Active
same,Activity,HeLa [8],Active
same,Activity,DLD-1 [9],Active
same,Activity,DLD-1 [10],Active
same,Activity,A549,Active
same,Activity,DLD-1 [11],Active
same,Activity,HeLa [12],Active
same,inhibition,[13],Active
same,inhibition,[14],inactive
same,inhibition,DLD-1 [15],Active
same,Activity,DLD-1 [16],Active
same,Activity,DLD-1 [17],Active
same,inhibition,[18],Active
COC(=O)Nc1nc2cc(C(=O)c3cccs3)ccc2[nH]1 [NOCODAZOLE],Activity,HeLa [1],Active
same,Activity,HeLa [19],Active
same,Activity,HeLa [20],Active
same,Activity,HeLa [21],~25%
same,Activity,DLD-1 [17],Active
CC(=O)O[C@H]1C(=O)[C@@]2(C)[C@H]([C@H](OC(=O)c3ccccc3)[C@]3(O)C[C@H](OC(=O)[C@H](O)[C@@H](NC(=O)c4ccccc4)c4ccccc4)C(C)=C1C3(C)C)[C@]1(OC(C)=O)CO[C@@H]1C[C@@H]2O [PACLITAXEL],inter-kinetochore distance,[22],0.58 µm
same,Activity,[23],3.86
same,Activity,HeLa [21],~25%
